Laboratory results published in ChEMBL document CHEMBL1129639, “Synthesis and cardiotonic activity of novel pyrimidine derivatives: crystallographic and quantum chemical studies” (J Med Chem, 1996).

Assays:
Format in all cases: functional
Cavia porcellus [1] = species on record: Cavia porcellus; test: Effect on the contractile force of spontaneously beating atria from Reserpine-treated guinea pigs as percentage variation from the control at concentration of 10E-5 M
Procedure, shortened: (§1)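 Atria from reserpine-treated guinea pigs (reserpine 2 mg/kg ip, 48 and 24 h before death; only tyramine-unresponsive preparations used). Bath solution at 29 °C, gassed 95% O2/5% CO2, pH 7.5, resting tension […]. After 90 min equilibration, compound added cumulatively, 5 min per concentration. Isometric developed-tension amplitude or beating rate given as % variation from untreated control. Mean ± SEM, 6-10 assays.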

Cavia porcellus [2] = species on record: Cavia porcellus; test: Effect on the contractile force of spontaneously beating atria from Reserpine-treated guinea pigs as percentage variation from the control at concentration of 10E-6 M; procedure, shortened: as §1
Cavia porcellus [3] = species on record: Cavia porcellus; test: Effect on the contractile force of spontaneously beating atria from Reserpine-treated guinea pigs as percentage variation from the control at concentration of 3 x 10E-4 M; procedure, shortened: as §1
Cavia porcellus [4] = species on record: Cavia porcellus; test: Effect on the contractile force of spontaneously beating atria from Reserpine-treated guinea pigs as percentage variation from the control at concentration of 3 x 10E-5 M; procedure, shortened: as §1
Cavia porcellus [5] = species on record: Cavia porcellus; test: Effect on the contractile force of spontaneously beating atria from Reserpine-treated guinea pigs as percentage variation from the control at concentration of 3 x 10E-6 M; procedure, shortened: as §1
Cavia porcellus [6] = species on record: Cavia porcellus; test: Effect on the frequency rate of spontaneously beating atria from Reserpine-treated guinea pigs as percentage variation from the control at concentration of 10E-3 M; procedure, shortened: as §1
Cavia porcellus [7] = species on record: Cavia porcellus; test: Effect on the frequency rate of spontaneously beating atria from Reserpine-treated guinea pigs as percentage variation from the control at concentration of 10E-4 M; procedure, shortened: as §1
Cavia porcellus [8] = species on record: Cavia porcellus; test: Effect on the frequency rate of spontaneously beating atria from Reserpine-treated guinea pigs as percentage variation from the control at concentration of 10E-5 M; procedure, shortened: as §1
Cavia porcellus [9] = species on record: Cavia porcellus; test: Effect on the frequency rate of spontaneously beating atria from Reserpine-treated guinea pigs as percentage variation from the control at concentration of 10E-6 M; procedure, shortened: as §1
Cavia porcellus [10] = species on record: Cavia porcellus; test: Compound was evaluated for its effect on the frequency rate of spontaneously beating atria from Reserpine-treated guinea pigs as percentage variation from the control at concentration of 3 x 10E-4 M; procedure, shortened: as §1
Cavia porcellus [11] = species on record: Cavia porcellus; test: Compound was evaluated for its effect on the frequency rate of spontaneously beating atria from Reserpine-treated guinea pigs as percentage variation from the control at concentration of 3 x 10E-5 M; procedure, shortened: as §1
Cavia porcellus [12] = species on record: Cavia porcellus; test: Compound was evaluated for its effect on the frequency rate of spontaneously beating atria from Reserpine-treated guinea pigs as percentage variation from the control at concentration of 3 x 10E-6 M; procedure, shortened: as §1
Cavia porcellus [13] = species on record: Cavia porcellus; test: Effect on the contractile force of spontaneously beating atria from Reserpine-treated guinea pigs as percentage variation from the control at concentration of 10E-3 M; procedure, shortened: as §1
Cavia porcellus [14] = species on record: Cavia porcellus; test: Effect on the contractile force of spontaneously beating atria from Reserpine treated guinea pigs as percentage variation from the control at concentration of 10E-4 M; procedure, shortened: as §1

Row | SMILES | Variation (Cavia porcellus [1]) | Variation (Cavia porcellus [2]) | Variation (Cavia porcellus [3]) | Variation (Cavia porcellus [4]) | Variation (Cavia porcellus [5]) | Variation (Cavia porcellus [6]) | Variation (Cavia porcellus [7]) | Variation (Cavia porcellus [8]) | Variation (Cavia porcellus [9]) | Variation (Cavia porcellus [10]) | Variation (Cavia porcellus [11]) | Variation (Cavia porcellus [12]) | Variation (Cavia porcellus [13]) | Variation (Cavia porcellus [14])
1 | CCc1nc(N(C)C)ncc1C(=O)O | 4.47% | 0% | 14.69% | 6.17% | 2.44% | -7.69% | 1.11% | 0% | 0% | -4.79% | 0% | 0% | 22.03% | 6.67%
2 | CCOC(=O)c1cnc(N(C)C)nc1CC | -39.54% | 0% |  | -67.44% | 0% |  | -100% | -9.37% |  |  | -14.76% | -6.25% |  | -100%
3 | CCOC(=O)c1cnc(N(C)C)nc1C(F)(F)F | 10.67% | 7.15% | -47.85% | -3.61% | 11.26% | -19.35% | -6.66% | -3.23% | 0% | -6.66% | -3.61% | 0% | -60.44% | -30.35%
4 | CC(C)c1nc(N(C)C)ncc1C(=O)O | 7.13% | 1.79% | 16.41% | 7.79% | 4.06% | -28.57% | -14.28% | -3.13% | 0% | -17.58% | -10.71% | -3.13% | 23.17% | 11.77%
5 | COCc1nc(N(C)C)ncc1C(=O)O | 9.99% | 5.46% | 8.19% | 9.72% | 9.16% | -9.37% | -6.25% | 0% | 0% | -6.25% | -3.12% | 0% | 5.92% | 8.24%
6 | COCc1ccnc(N(C)C)n1 | 0% | 0% | -11.89% | -8.02% | 0% | -9.33% | -4% | -1.33% | 0% | 4% | -4% | 0% | -20.93% | -9.03%
7 | CN(C)c1ncc(C(=O)O)c(-c2ccccc2)n1 | 11.47% | 6.62% | 14.22% | 12.11% | 10.63% | -6.25% | -3.12% | 0% | 0% | -3.12% | 0% | 0% | 18.2% | 12.75%
8 | Cc1ccnc(N(C)C)n1 | 8.9% | 0% | 22.47% | 16.76% | 2.27% | -17.34% | 0% | 0% | 0% | -6.25% | 0% | 0% | -36.67% | 19.04%
9 | CCOC(=O)c1cnc(N(C)C)nc1C(C)C | 1.06% | 0% | -100% | -34.22% | 3.19% |  | -2.94% | -3.51% | -3.85% | -100% | -0.91% | -2.94% |  | -57.53%
10 | CCCc1nc(N(C)C)ncc1C(=O)OCC | -57.89% | 0% |  | -100% | -5.29% |  |  |  | 0% |  |  |  |  | 0%
11 | CN(C)c1ncc(C(=O)O)c(C(F)(F)F)n1 | 9.45% | 2.25% | 14.96% | 13.44% | 6.15% | -14.28% | -3.03% | -2.85% | 0% | -9.09% | -3.03% | 0% | 9.52% | 14.03%
12 | CCOC(=O)c1cnc(N(C)C)nc1C(C)(C)C | -12.52% | 0% |  | -50.08% | 2.08% |  | -100% | 4.76% | 0% |  | -7.64% | 0% |  | -100%
13 | CC(C)c1ccnc(N(C)C)n1 | -8.84% | 0% | -86.36% | -28.95% | 0% | -100% | -41.66% | -5.15% | 0% | -41.66% | -17.26% | -5.15% | -100% | -68.77%
14 | CCOC(=O)c1cnc(N(C)C)nc1-c1ccccc1 | 12.05% | 1.73% | -70.37% | 2.25% | 10.24% | -100% | -3.7% | 3.7% | 0% | -14.81% | 7.4% | 0% | -100% | -40.74%
15 | CN(C)c1nccc(C(F)(F)F)n1 | -12.62% | 0% | -83.03% | -30.94% | 2.47% | -100% | -22.58% | -3.23% | 0% | -32.26% | -3.68% | 0% | -100% | -67.95%
16 | CN(C)c1nccc(-c2ccccc2)n1 | 7.52% | 0% | -23.76% | 5.57% | 4.67% | -100% | 0% | 0% | 0% | -13.33% | 0% | 0% | -100% | -12.16%
17 | CN(C)c1nccc(C(C)(C)C)n1 | -5.56% | 0% | -34.94% | -24.35% | 1.13% | -40% | -16.66% | -6.66% | 0% | -30.01% | -13.33% | 0% | -35.14% | -37.31%
18 | CCc1ccnc(N(C)C)n1 | 15.05% | 5.39% | -43.95% | 9.21% | 9.91% | -42.41% | -14.95% | -3.03% | 0% | -28.91% | -4.77% | 0% | -84.45% | -10.54%
19 | CCCc1nc(N(C)C)ncc1C(=O)O | 11.21% | 5.38% | 19.73% | 15.72% | 8.66% | -4.28% | -2.85% | -2.85% | 0% | -5.71% | -2.85% | 0% | 23.61% | 18.35%
20 | CN(C)c1ncc(C(=O)O)cn1 | 7.54% | 3.76% | 8.34% | 10.48% | 6.36% | 6.25% | 3.44% | 3.12% | 0% | 3.44% | 3.44% | 0% | 9.64% | 9.39%
